Results reported in PMC11310375 (EJNMMI Radiopharmacy and Chemistry, 2024).

Tests used:
[1] = system: HeLa cells; assay: Caspase activity assay with fluorogenic substrate Ac-DEVD-AMC in cell lysates; assay type: cell-based, human; settings: HeLa cells treated with STS
Summary of the method: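 HeLa cells were seeded at 0.3×10^6 per well in supplemented DMEM at 37 °C, 5% CO₂. […] Cells were lysed in hypotonic PIPES/NP-40 buffer pH 7.4 on ice. Lysate (20 μg protein) was incubated with 50 μM Ac-DEVD-AMC in 100 μL caspase buffer for 1 h at 37 °C. AMC fluorescence (ex 360/em 460) was converted to pmol by free-AMC standard curve; mean of three.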

[2] = biological target: T1, caspase-3 (Homo sapiens, UniProt P42574); assay: Biochemical inhibition assay, kinact/Ki with AMAC substrate; settings: AMAC-substrates, N = 4
T1 sequence (P42574 29-175 limits assumed): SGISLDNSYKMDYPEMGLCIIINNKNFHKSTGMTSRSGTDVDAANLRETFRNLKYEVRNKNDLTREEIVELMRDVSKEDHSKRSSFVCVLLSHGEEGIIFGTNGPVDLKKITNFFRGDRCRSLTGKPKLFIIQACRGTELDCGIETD
T1 sequence (P42574 176-277 limits assumed): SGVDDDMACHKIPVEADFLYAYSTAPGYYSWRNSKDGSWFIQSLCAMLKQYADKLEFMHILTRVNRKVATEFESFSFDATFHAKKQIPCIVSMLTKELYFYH
Summary of the method: (§1)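 Continuous fluorogenic inactivation assay with Ac-DEVD-AMAC at 100 μM final. Final enzyme concentrations were 1 nM caspase-3 and 5 nM caspase-7. Enzyme was added to substrate plus inhibitor, and fluorescence (ex 320/em 460) was read immediately. Progress curves were fit to F = -[v₀(1-exp(-kobst))/kobs-Fmax] to give kinact and Ki.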

[3] = biological target: T2, caspase-6 (Homo sapiens, UniProt P55212); assay: Biochemical inhibition assay, kinact/Ki with AMAC substrate; settings: AMAC-substrates, N = 4
T2 sequence (P55212 24-179 limits assumed): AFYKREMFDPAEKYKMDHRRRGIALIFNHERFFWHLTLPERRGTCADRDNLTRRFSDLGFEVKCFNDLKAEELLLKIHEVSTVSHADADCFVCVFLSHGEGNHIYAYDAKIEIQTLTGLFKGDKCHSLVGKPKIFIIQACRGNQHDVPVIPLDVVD
T2 sequence (P55212 194-293 limits assumed): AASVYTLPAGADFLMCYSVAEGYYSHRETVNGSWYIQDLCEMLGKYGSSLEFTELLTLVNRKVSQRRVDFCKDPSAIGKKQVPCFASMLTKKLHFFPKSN
Summary of the method: (§2)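 Caspase-8 (25 nM), caspase-9 (100 nM) and caspase-10 (20 nM) used Ac-IETD-AMAC; caspase-9 and caspase-10 buffers also had 0.7 M sodium citrate. Caspase-6 (25 nM) used Ac-VEID-AMAC. Fluorescence (ex 320/em 460) was read immediately, and progress curves were fit for kinact and Ki.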

[4] = biological target: T3, caspase-7 (Homo sapiens, UniProt P55210); assay: Biochemical inhibition assay, kinact/Ki with AMAC substrate; settings: AMAC-substrates, N = 4
T3 sequence (P55210 24-198 limits assumed): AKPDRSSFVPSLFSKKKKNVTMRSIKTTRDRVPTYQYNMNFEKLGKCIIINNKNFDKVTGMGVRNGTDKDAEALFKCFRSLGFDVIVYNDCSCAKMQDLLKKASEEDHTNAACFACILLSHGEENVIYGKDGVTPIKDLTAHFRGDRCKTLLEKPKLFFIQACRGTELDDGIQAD
T3 sequence (P55210 207-303 limits assumed): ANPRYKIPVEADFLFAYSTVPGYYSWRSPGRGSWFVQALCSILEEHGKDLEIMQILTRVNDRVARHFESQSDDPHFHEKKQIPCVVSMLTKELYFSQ
Summary of the method: as §1

[5] = biological target: caspase-8 (Homo sapiens, UniProt Q14790); assay: Biochemical inhibition assay, kinact/Ki with AMAC substrate; settings: AMAC-substrates, N = 4
Sequence of caspase-8 (Q14790 217-374 limits assumed): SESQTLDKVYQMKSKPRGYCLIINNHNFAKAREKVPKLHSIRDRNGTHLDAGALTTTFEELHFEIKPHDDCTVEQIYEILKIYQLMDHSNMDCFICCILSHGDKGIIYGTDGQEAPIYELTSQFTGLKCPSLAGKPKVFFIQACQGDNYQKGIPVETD
Sequence of caspase-8 (Q14790 385-479 limits assumed): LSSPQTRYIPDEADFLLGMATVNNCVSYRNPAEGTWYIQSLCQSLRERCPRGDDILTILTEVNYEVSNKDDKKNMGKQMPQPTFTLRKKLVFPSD
Summary of the method: as §2

[6] = biological target: T4, caspase-9 (Homo sapiens, UniProt P55211); assay: as above; settings: AMAC-substrates, N = 4
T4 sequence (P55211 1-315 limits assumed): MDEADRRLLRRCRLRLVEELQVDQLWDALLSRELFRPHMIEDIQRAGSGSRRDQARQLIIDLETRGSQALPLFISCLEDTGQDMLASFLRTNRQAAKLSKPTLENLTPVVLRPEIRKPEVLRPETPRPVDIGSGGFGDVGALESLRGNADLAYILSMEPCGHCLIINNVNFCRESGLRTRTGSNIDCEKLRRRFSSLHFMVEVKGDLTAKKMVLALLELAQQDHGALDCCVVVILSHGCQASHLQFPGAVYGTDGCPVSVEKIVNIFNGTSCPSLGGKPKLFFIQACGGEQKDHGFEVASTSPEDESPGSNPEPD
T4 sequence (P55211 331-416 limits assumed): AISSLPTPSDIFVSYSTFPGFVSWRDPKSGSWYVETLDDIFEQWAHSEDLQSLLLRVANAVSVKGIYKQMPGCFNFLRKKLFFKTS
Summary of the method: as §2

[7] = biological target: T5, caspase-10 (Homo sapiens, UniProt Q92851); assay: as above; settings: AMAC-substrates, N = 4
T5 sequence (Q92851 220-415 limits assumed): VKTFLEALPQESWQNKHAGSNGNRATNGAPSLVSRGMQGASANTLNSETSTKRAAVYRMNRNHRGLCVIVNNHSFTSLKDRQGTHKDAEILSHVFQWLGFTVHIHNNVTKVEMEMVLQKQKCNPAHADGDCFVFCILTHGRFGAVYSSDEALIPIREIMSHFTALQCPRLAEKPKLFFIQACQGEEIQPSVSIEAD
T5 sequence (Q92851 416-521 limits assumed): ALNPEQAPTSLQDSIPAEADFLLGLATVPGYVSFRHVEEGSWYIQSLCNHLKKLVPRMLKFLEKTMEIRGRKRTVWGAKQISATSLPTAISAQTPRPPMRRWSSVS
Summary of the method: as §2

[8] = biological target: T1, caspase-3; assay: Biochemical inhibition assay, kinact/Ki with Ac-DEVD-AMC substrate
Summary of the method: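 Ac-DEVD-AMC was 50 µM final and inhibitor 20 to 80 nM final. Reference inhibitor Ac-ATS010-KE was run alongside. kinact/Ki was derived as for the AMAC assay.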

[9] = biological target: T1, caspase-3; settings: ref Solania et al. [2019]; cited from earlier work
[10] = system: Jurkat cells; settings: ref Solania et al. [2019]; cited from earlier work
[11] = system: COLO205 tumours; assay: Caspase activity in tumour homogenates with fluorogenic substrate; assay type: in vivo, CD1^−/− nude mice; settings: 24 h after treatment
Summary of the method: (§3)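 Female CD1 nude mice bore subcutaneous hind-leg xenografts: COLO205 at 2×10⁶ cells, HT29 at 10×10⁶. At about 200 mm³, mice received conatumumab or IgG1 isotype, 1.5 mg/kg i.p. Tumours were taken 24 h later and homogenised. Homogenate (20 μg protein) was incubated with 50 μM Ac-DEVD-AMC in caspase buffer, 1 h, 37 °C. AMC (ex 360/em 460) was quantified in pmol against a free-AMC standard; N = 3.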

[12] = system: HT29 tumours; assay: as above; assay type: in vivo, CD1^−/− nude mice; settings: 24 h after treatment
Summary of the method: as §3

Compound: CN[C@@H]1C[C@H]2O[C@@](C)([C@@H]1OC)n1c3ccccc3c3c4c(c5c6ccccc6n2c5c31)C(=O)NC4 [STS, staurosporine]
- AMC liberation (caspase activity) [1]: 1598 ± 444 pmol AMC

Compound: Ac-3Pal-Asp-Phe(F5)-Phe-Asp-KE [Ac-ATS010-KE, reference compound]
- kinact/Ki C3 [2]: 1.7e+06 M⁻¹ s⁻¹
- kinact/Ki C6 [3]: 300 M⁻¹ s⁻¹
- kinact/Ki C7 [4]: 190000 M⁻¹ s⁻¹
- kinact/Ki C8 [5]: 25000 M⁻¹ s⁻¹
- kinact/Ki C9 [6]: 14000 M⁻¹ s⁻¹
- kinact/Ki C10 [7]: 1000 M⁻¹ s⁻¹
- kinact/Ki caspase-3 [8]: 46.48 ± 9.96 × 10^4.s^−1.M^−1
- increase of kinact/Ki for caspase-3 over the DW3 sequence [9]: 154 fold
- protection from MegaFasL-induced apoptosis [10]: able to protect Jurkat cells from MegaFasL-induced apoptosis

Compound: conatumumab: apoptosis-inducing therapy (Amgen) given to tumour-bearing mice, compared with IgG1 isotype control
- caspase activity, liberated AMC [11]: 15,119 ± 761 pmol liberated AMC
- caspase activity, liberated AMC [12]: 679 ± 63 pmol liberated AMC
